Laboratory results taken from publication PMC4324418 (ACS Chemical Neuroscience, 2014).

Columns and labels:
[1] = tested on: 57 GPCRs, ion channels, and transporters; test: Ricerca lead profiling screen, radioligand binding panel; conditions: 10 μM
in vivo = conditions: male, Sprague-Dawley, rat, po, 3 mg/kg, Tmax,p
[2] = rat (data not shown)
[3] = target: T1, human adenosine transporter (Homo sapiens, UniProt Q99808); test: [3H]adenosine uptake functional assay; format: cell-based
T1 sequence (Q99808 1-456): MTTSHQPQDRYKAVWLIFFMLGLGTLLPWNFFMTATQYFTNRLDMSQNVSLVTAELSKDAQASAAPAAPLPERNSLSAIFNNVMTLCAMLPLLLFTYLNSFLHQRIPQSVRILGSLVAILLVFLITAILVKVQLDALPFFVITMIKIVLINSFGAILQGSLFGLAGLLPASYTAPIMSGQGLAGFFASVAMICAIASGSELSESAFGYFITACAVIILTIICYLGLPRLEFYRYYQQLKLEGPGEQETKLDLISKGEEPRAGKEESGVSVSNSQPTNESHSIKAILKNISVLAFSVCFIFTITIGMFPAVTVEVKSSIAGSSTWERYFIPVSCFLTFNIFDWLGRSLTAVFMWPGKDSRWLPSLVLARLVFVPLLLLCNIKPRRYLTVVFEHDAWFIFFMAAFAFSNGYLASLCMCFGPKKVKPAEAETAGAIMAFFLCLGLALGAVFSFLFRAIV

wild-type mice [4] = test: MK-801-induced locomotor and nonlocomotor open field behaviors; format: in vivo, mouse
Summary of the method: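 After 90 min open-field habituation, mice received vehicle (10% Tween 80 IP) or test compound (3–30 mg/kg IP). Saline or MK-801 (0.3 mg/kg IP) followed 30 min later. Over the next 120 min, ambulatory episodes, vertical counts, stereotypic counts and resting time were scored. Groups were 7–13 mice; ANOVA with Bonferroni tests.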

rat M4 receptor = target: T2, rat M4 receptor (Rattus norvegicus, UniProt P08485); test: [3H]NMS radioligand binding, modulation of ACh affinity; conditions: ACh displacement of [3H]NMS, modulator 300 nM to 10 μM
T2 sequence (P08485 1-478): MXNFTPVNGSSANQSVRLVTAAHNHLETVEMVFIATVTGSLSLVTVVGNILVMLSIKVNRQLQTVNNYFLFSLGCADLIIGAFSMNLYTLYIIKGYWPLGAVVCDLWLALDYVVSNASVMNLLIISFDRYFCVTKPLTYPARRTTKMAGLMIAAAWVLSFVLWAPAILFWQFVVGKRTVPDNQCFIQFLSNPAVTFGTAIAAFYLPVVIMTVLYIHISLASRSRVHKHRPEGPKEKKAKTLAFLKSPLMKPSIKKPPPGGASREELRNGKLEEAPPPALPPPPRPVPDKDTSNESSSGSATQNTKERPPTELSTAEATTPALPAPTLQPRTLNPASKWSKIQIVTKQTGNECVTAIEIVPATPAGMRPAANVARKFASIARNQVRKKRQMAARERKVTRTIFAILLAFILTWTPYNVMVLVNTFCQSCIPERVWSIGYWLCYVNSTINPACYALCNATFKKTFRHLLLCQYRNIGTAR
Summary of the method: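 Membranes came from CHO cells expressing rat M4 cotransfected with Gqi5, homogenized in 50 mM Tris-HCl/0.9% NaCl, pH 7.4. Membranes (10 μg/well) were incubated with 300 pM [3H]NMS, fixed modulator (300 nM–10 μM) or vehicle, and ACh (1 nM–1 mM) for 3 h at room temperature with shaking. Buffer was 100 mM NaCl, 10 mM MgCl2, 20 mM HEPES, […], pH 7.4. Nonspecific binding was set with 10 μM atropine. Bound ligand was filtered and counted; n ≥ 2. Cooperativity was fitted with the […].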

rat M2 receptor = test: Calcium mobilization, selectivity; format: cell-based
Summary of the method: (§1)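 Cells were seeded at 15000/well in DMEM with 10% dialyzed FBS, 20 mM HEPES and 1 mM pyruvate, then cultured overnight at 37 °C/5% CO2. M2 and M4 lines were cotransfected with Gqi5. Cells were loaded with 1 μM Fluo-4AM (HBSS, 20 mM HEPES, 2.5 mM probenecid, pH 7.4) for 50 min at 37 °C. ACh was added 140 s after test compound. Calcium signal was expressed as % of the 10 μM ACh maximum.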

[5] = Mouse plasma protein binding; format: in vitro ADME
wild-type mice [6] = test: Nociceptive response to increasing footshock current intensities; format: in vivo, mouse; conditions: 10 mg/kg IP
Summary of the method: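 Mice received vehicle (10% Tween 80 in sterile water, IP) or test compound (10 mg/kg IP) and were placed in conditioning chambers 30 min later. Behavioural responses were scored over rising footshock currents, 0–0.5 mA in 0.05 mA steps. Groups had 6–10 animals. Data: mean ± SEM, one-way ANOVA with Bonferroni test.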

rat M5 receptor = test: Calcium mobilization, selectivity; format: cell-based
Summary of the method: as §1

M4 KO mice [7] = test: Touchscreen pairwise visual discrimination task, M4 KO mice; format: in vivo, mouse
Summary of the method: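 Mice aged 8–11 weeks were held at ~85% free-feeding weight, with water freely available. They were trained on touchscreen nosepoke discrimination (60 trials or 60 min) to ≥85% accuracy on 3 consecutive days. Next day: vehicle (10% Tween 80 IP) or test compound (3–30 mg/kg IP) 60 min pre-test, then saline or MK-801 (0.1–0.3 mg/kg IP) 30 min later. Mice were retested drug-free 24 h later. Analysis: ANOVA with Bonferroni tests.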

[8] = Amphetamine-induced hyperlocomotion in M4 KO mice; format: in vivo, mouse; conditions: mouse, brain, ip, 10 mg/kg, 10 mg/kg IP
M4 KO mice [9] = test: Amphetamine-induced hyperlocomotion in M4 KO mice; format: in vivo, mouse
rat M3 receptor = test: Calcium mobilization, selectivity; format: cell-based
Summary of the method: as §1

human M5 receptor = test: Calcium mobilization, selectivity; format: cell-based
Summary of the method: as §1

[10] = M4 KO, VU0467154 10.0 mg/kg IP + MK-801 0.30 mg/kg IP
[11] = M4 KO, VU0467154 10.0 mg/kg IP + vehicle

## Cc1nnc2sc(C(=O)NCc3ccc(S(=O)(=O)C(F)(F)F)cc3)c(N)c2c1C [VU0467154, 5-amino-3,4-dimethyl-N-(4-((trifluoromethyl)sulfonyl)benzyl)thieno[2,3-c]pyridazine-6-carboxamide]
[1]; all targets included in this panel
  displacement of the radioligand: ≤ 30%
[1]; majority of targets
  displacement of the radioligand: ≤ 20%
In vivo
  Tmax: ~3 h
[2]
  biliary and urinary excretion of the parent compound: Negligible
[3]
  IC50: 240 nM
wild-type mice [4]
  reversal of MK-801-induced increases in ambulatory episodes and vertical counts: potently reversed
  reversal of MK-801-mediated increase in stereotypic counts and decreases in resting time: appeared to be less potent
Rat M4 receptor
  increase in M4 affinity for ACh (α): 14.5 fold
  log α (binding cooperativity with ACh): 1.16 ± 0.06
Rat M2 receptor
  potentiation of ACh response (calcium response): lack of a calcium response
[5]
  fraction unbound: 0.022
wild-type mice [6]
  footshock threshold to elicit jumping: increased the threshold to elicit jumping
  twitching, flinching, and vocalizing responses to increasing foot shock intensities: did not alter
Rat M5 receptor
  potentiation of ACh response (calcium response): lack of a calcium response
M4 KO mice [7]; M4 KO mice
  reversal of MK-801-induced pairwise discrimination deficit: did not reverse the MK-801-induced pairwise discrimination deficit
M4 KO mice [7]; M4 KO, MK-801 in combination with VU0467154 (vehicle 91%)
  response accuracy on the test day: 64%
M4 KO mice [7]; [10]
  correct reward collection latency: 1.57 ± 0.07 s
  correct touch latency: 8.45 ± 1.57 s
  time to complete 60 trials: 1120 ± 95.5 s
M4 KO mice [7]; [11]
  correct reward collection latency: 3.19 ± 0.73 s
  correct touch latency: 22.81 ± 8.86 s
  time to complete 60 trials: 2080 ± 384.9 ^e s
[8]; mean Cbrain, at 2.5 h postadministration
  concentration at 2.5 h: 217 nM
[8]; mean Cbrain,u, 2.5 h, in vitro mouse fubrain 0.014
  concentration at 2.5 h: 3 nM
M4 KO mice [9]
  effect on amphetamine-induced hyperlocomotion: had no effect on the time course of amphetamine-induced hyperlocomotion
M4 KO mice [9]; 10 mg/kg IP, amphetamine […] SC
  mean reversal of AHL: –6.6%
Rat M3 receptor
  potentiation of ACh response (calcium response): lack of a calcium response
Human M5 receptor
  potentiation of ACh response (calcium response): lack of a calcium response
